Data set [1] has as its system Mus musculus. Nature of the data set: Induction of Nrf2-mediated GCLM gene expression in small intestine of C57BL/6 mouse at 50 mg/kg, po administered as single dose measured after 24 hrs by RT-PCR analysis related to sulforaphane. Format: functional. A digest of the protocol:
(§1)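 Male C57BL/6 mice (7 weeks, AIN 76A diet; n=4) given a single 50 mg/kg oral gavage of compound, sulforaphane, or vehicle (10% DMSO + 10% Cremophor EL + 80% PBS). Small intestine harvested 24 h later; GCLM and NQO1 mRNA measured by TaqMan qRT-PCR with β-actin normalization.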

For data set [2], the target named is T1, Nuclear factor erythroid 2-related factor 2 (Homo sapiens) (UniProt Q16236).
T1 sequence (whole entry): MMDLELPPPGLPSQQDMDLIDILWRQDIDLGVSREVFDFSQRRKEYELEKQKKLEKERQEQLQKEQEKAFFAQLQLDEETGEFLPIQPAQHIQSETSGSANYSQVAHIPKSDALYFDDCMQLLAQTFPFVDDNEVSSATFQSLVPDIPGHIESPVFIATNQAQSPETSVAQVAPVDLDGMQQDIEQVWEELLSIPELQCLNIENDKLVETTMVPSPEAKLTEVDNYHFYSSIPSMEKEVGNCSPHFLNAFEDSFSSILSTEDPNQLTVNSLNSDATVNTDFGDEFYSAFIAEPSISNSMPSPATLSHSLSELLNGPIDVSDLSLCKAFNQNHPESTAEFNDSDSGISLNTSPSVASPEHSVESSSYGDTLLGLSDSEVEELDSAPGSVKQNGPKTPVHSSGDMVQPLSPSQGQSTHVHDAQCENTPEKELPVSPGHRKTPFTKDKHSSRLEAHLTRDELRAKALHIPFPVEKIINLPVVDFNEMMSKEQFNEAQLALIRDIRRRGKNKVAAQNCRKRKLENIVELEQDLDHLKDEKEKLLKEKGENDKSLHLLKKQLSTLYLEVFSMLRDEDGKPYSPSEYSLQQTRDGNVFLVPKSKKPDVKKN
Nature of the data set: Induction of Nrf2-mediated GCLM mRNA expression in human BEAS2B cells at 10 uM after 48 hrs by RT-PCR analysis. Format: functional, cell-based. In a few lines:
(§2)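 Time course in Beas-2B cells at 10 µM compound: GCLM, NQO1 and HO-1 mRNA measured 6, 12, 24 and 48 h after treatment by TaqMan qRT-PCR, β-actin normalization. Representative of 3 independent experiments, triplicate wells.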

The target of data set [3] is T1, Nuclear factor erythroid 2-related factor 2 (Homo sapiens). Nature of the data set: Induction of Nrf2-mediated NQO1 mRNA expression in human BEAS2B cells at 20 uM after 24 hrs by RT-PCR analysis.
Data set [4] has the same target. Nature of the data set: Induction of Nrf2-mediated GCLM gene expression in human BEAS2B cells at 10 uM after 16 hrs by RT-PCR analysis relative to untreated control. Format: functional, cell-based. A digest of the protocol:
(§3)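 Beas-2B cells (DMEM:F12, 10% FBS) plated 24 h, then exposed to 10 µM compound in DMSO (final ≤0.1%) for 16 h; sulforaphane as positive control. Total RNA extracted, reverse transcribed with random hexamers, GCLM and NQO1 mRNA quantified by TaqMan qRT-PCR, fold change vs DMSO. Representative of 3 independent experiments, quadruplicate wells.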

The target is the same in data set [5]. Nature of the data set: Induction of Nrf2-mediated NQO1 gene expression in human BEAS2B cells at 10 uM after 24 hrs by RT-PCR analysis in presence of 10 mM N-acetylcysteine. Format: functional, cell-based. A digest of the protocol: (§4)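 Beas-2B cells co-incubated with 10 µM compound with or without N-acetylcysteine (10 mM); cells harvested 24 h later. GCLM, NQO1 and HO-1 mRNA quantified by TaqMan qRT-PCR, normalized to β-actin. Representative of 3 independent experiments, triplicate wells.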

Data set [6] has the same target. Nature of the data set: Induction of Nrf2-mediated HO1 mRNA expression in human BEAS2B cells at 10 uM after 6 hrs by RT-PCR analysis relative to sulforaphane. Format: functional, cell-based. A digest of the protocol:
as §2

For data set [7] the target is unchanged. Nature of the data set: Induction of Nrf2-mediated HO1 mRNA expression in human BEAS2B cells after 24 hrs by RT-PCR analysis. Format: functional, cell-based. A digest of the protocol: (§5)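 Beas-2B cells exposed for 24 h to 2.5, 5, 10 or 20 µM compound in DMSO (final ≤0.1%), sulforaphane as comparator. GCLM, NQO1 and HO1 mRNA measured by TaqMan qRT-PCR, normalized to β-actin. Representative of 3 independent experiments, triplicate wells.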

Data set [8] is described as follows: Cytotoxicity against human BEAS2B cells assessed as cell viability at 20 uM after 24 hrs by MTT assay relative to sulforaphane. Format: cell-based. The settings on record: beas-2b. In a few lines: (§6)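 Beas-2B cells treated with compound or DMSO vehicle (0.1%) for 24 h; MTT (5 mg/ml in serum-free medium) added for the last 4 h, formazan dissolved in DMSO after PBS wash, absorbance read at 570 nm. Viability also checked by trypan blue exclusion.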
Background: Tetrazolium dyes change colour on reduction, which living cells bring about.

In data set [9] the target is T1, Nuclear factor erythroid 2-related factor 2 (Homo sapiens). Nature of the data set: Induction of Nrf2-mediated HO1 gene expression in human BEAS2B cells at 10 uM after 24 hrs by RT-PCR analysis in presence of 10 mM N-acetylcysteine. Format: functional, cell-based. A digest of the protocol: as §4
Data set [10] shares this target. Nature of the data set: Induction of Nrf2-mediated NQO1 mRNA expression in human BEAS2B cells at 10 uM after 24 hrs by RT-PCR analysis relative to sulforaphane. Format: functional, cell-based.
Data set [11] shares this target. Nature of the data set: Induction of Nrf2-mediated GCLM mRNA expression in human BEAS2B cells after 24 hrs by RT-PCR analysis. Format: functional, cell-based. A digest of the protocol: as §5
In data set [12] the test system is Mus musculus. Nature of the data set: Induction of Nrf2-mediated NQO1 gene expression in small intestine of C57BL/6 mouse at 50 mg/kg, po administered as single dose measured after 24 hrs by RT-PCR analysis related to sulforaphane. Format: functional. In a few lines: as §1
Data set [13] addresses T1, Nuclear factor erythroid 2-related factor 2 (Homo sapiens). Nature of the data set: Induction of Nrf2-mediated NQO1 mRNA expression in human BEAS2B cells after 24 hrs by RT-PCR analysis. Format: functional, cell-based. A digest of the protocol:
as §5

Data set [14] has the same target. Nature of the data set: Induction of Nrf2-mediated GCLM gene expression in human BEAS2B cells at 10 uM after 24 hrs by RT-PCR analysis in presence of 10 mM N-acetylcysteine. Format: functional, cell-based. In a few lines: as §4
Data set [15] has the same target. Nature of the data set: Induction of Nrf2-mediated NQO1 gene expression in human BEAS2B cells at 10 uM after 16 hrs by RT-PCR analysis relative to untreated control. Format: functional, cell-based. In a few lines:
as §3

Data set [16] concerns Mus musculus. Nature of the data set: Induction of Nrf2-mediated GCLM gene expression in small intestine of C57BL/6 mouse at 50 mg/kg, po administered as single dose measured after 24 hrs by RT-PCR analysis related to control. Format: functional. In a few lines: as §1
Data set [17] has as its target T1, Nuclear factor erythroid 2-related factor 2 (Homo sapiens). Nature of the data set: Induction of Nrf2-mediated GCLM mRNA expression in human BEAS2B cells at 20 uM after 24 hrs by RT-PCR analysis. Format: functional, cell-based. A digest of the protocol:
as §5

For data set [18], the system named is Mus musculus. Nature of the data set: Induction of Nrf2-mediated NQO1 gene expression in small intestine of C57BL/6 mouse at 50 mg/kg, po administered as single dose measured after 24 hrs by RT-PCR analysis related to control. Format: functional. A digest of the protocol:
as §1

Data set [19] addresses T1, Nuclear factor erythroid 2-related factor 2 (Homo sapiens). Nature of the data set: Induction of Nrf2-mediated NQO1 gene expression in human BEAS2B cells overexpressing ARE luciferase reporter plasmid after 16 hrs by chemiluminescence assay. Format: functional, cell-based. In a few lines:
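Beas-2B cells stably transfected with NQO1-ARE luciferase reporter (blasticidin 6 µg/ml selection) seeded at 10,000 cells/well for 16 h, then exposed to graded compound concentrations or DMSO for 16 h. Luciferase activity read by chemiluminescence as relative luminescence intensity. Representative of 3 independent experiments, quadruplicate wells.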

For data set [20] the target is unchanged. Nature of the data set: Induction of Nrf2-mediated HO1 mRNA expression in human BEAS2B cells at 10 uM after 48 hrs by RT-PCR analysis relative to sulforaphane. Format: functional, cell-based. In a few lines:
as §2

Data set [21] has the same target. Nature of the data set: Induction of Nrf2-mediated HO1 mRNA expression in human BEAS2B cells at 10 uM after 24 hrs by RT-PCR analysis relative to sulforaphane. Format: functional, cell-based.
Data set [22] has the same target. Nature of the data set: Induction of Nrf2-mediated GCLM mRNA expression in human BEAS2B cells at 10 uM after 6 hrs by RT-PCR analysis. Format: functional, cell-based. In a few lines: as §2
Data set [23] has the same target. Nature of the data set: Induction of Nrf2-mediated NQO1 mRNA expression in human BEAS2B cells at 10 uM after 48 hrs by RT-PCR analysis relative to sulforaphane. Format: functional, cell-based. In a few lines: as §2
Data set [24] is described as follows: Cytotoxicity against human BEAS2B cells assessed as cell viability after 24 hrs by MTT assay. More on the design: concentration or dose not given beside the values. As to conditions: read-out: Activity. Format: cell-based, BEAS-2B. A digest of the protocol: as §6

The source made the active and inactive calls. No cut-off for these calls is given here.

For `COc1ccccc1C(=O)/C=C/c1ccccc1C(F)(F)F`, the fold change (FC) with Mus musculus [1] amounted to 3; in data set [3], 10; in data set [4], 4.5; in data set [6] it was 150; in the data set with Mus musculus [12], 5; in data set [15], 4.6. The “fold change (FC)” value is 6 in the data set with Mus musculus [16]; 5 in data set [17]; 10 in the data set on Mus musculus [18]; 6 in [21]; 7 in data set [22]. In addition, the outcome in data set [2] and in data set [20] was inactive. The result in [5], in [9], in data set [10], in data set [14] and in data set [23] was Active. The Activity entry in data set [7] was “Dose-dependent effect”; in data set [8] it was “Non-toxic”; in [11], “Dose-dependent effect”; in data set [13], “Dose-dependent effect”; in data set [19], “Dose-dependent effect”. For the same compound, the viability at 24 h in [24] amounted to 101%.

For the origin of these results see ChEMBL document CHEMBL1799988, “Novel chalcone derivatives as potent Nrf2 activators in mice and human lung epithelial cells” (J Med Chem, 2011).
